Measurements: ChEMBL document CHEMBL2202989, “New adamantane phenylalkylamines with σ-receptor binding affinity and anticancer activity, associated with putative antagonism of neuropathic pain” (J Med Chem, 2012)

Tests used:
HCT-15 = assay: Growth inhibition of human HCT15 cells after 48 hrs by SRB assay; assay type: functional; conditions: HCT-15, 48 h; for CC50: read-out: LC50 (the source's name)
How it was run: (§1)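 Cells grown in RPMI 1640 with 5% heat-inactivated FCS, 2 mM L-glutamine and antibiotics, 37 °C, 5% CO2. Seeded at 3500–30000 cells/well and left 24 h before dosing. DMSO solutions added at 10-fold dilutions from 100 to 0.01 μM for 48 h. Cells TCA-fixed and SRB-stained, absorbance read at 540 nm; GI50 derived against the time-zero plate.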

MIA PaCa-2 = assay: Growth inhibition of human MIAPaCa2 cells after 48 hrs by SRB assay; assay type: functional; conditions: MIA PaCa-2, 48 h; how it was run: as §1
HCT-116 = assay: Growth inhibition of human HCT116 cells after 48 hrs by SRB assay; assay type: functional; conditions: HCT-116, 48 h; for CC50: read-out: LC50 (the source's name); how it was run: as §1
IGROV-1 = assay: Growth inhibition of human IGROV1 cells after 48 hrs by SRB assay; assay type: functional; conditions: IGROV-1, 48 h; for CC50: read-out: LC50 (the source's name); how it was run: as §1
BXPC-3 [1] = assay: Growth inhibition of human BxPC3 cells after 48 hrs by SRB assay; assay type: functional; conditions: BXPC-3, 48 h; how it was run: as §1
BXPC-3 [2] = assay: Antitumor activity against human BxPC3 cells xenografted in SCID mouse assessed as tumor growth inhibition at 35 mg/kg, ip administered twice a week for three cycles measured after 3 cycles relative to control; assay type: functional; conditions: BXPC-3, ip, route intraperitoneal, read-out: TGI
How it was run: (§2)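 SCID mice bearing BxPC3 pancreatic xenografts, 10 mice per group (20 tumors). Drug dissolved in water for injection, given ip twice a week for three cycles. Controls were untreated and 5% Tween 80 vehicle. Tumor volume measured by caliper twice weekly; reduction reported on termination day. Two-tailed Student's t test.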

OVCAR-5 = assay: Growth inhibition of human OVCAR5 cells after 48 hrs by SRB assay; assay type: functional; conditions: OVCAR-5, 48 h; how it was run: as §1
[3] = (§3) Growth inhibition of human NHDF cells after 48 hrs by SRB assay; assay type: cell-based; conditions: NHDF cells; how it was run: as §1
NHDF = assay: as §3; assay type: cell-based; conditions: nhdf, 48 h; how it was run: as §1
HL-60(TB) = assay: Growth inhibition of human HL-60(TB) cells after 48 hrs by SRB assay; assay type: functional; conditions: HL-60, 48 h; for CC50: read-out: LC50 (the source's name)
How it was run: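 Cells kept in RPMI 1640 with 5% FCS at 37 °C, 5% CO2, and seeded 24 h before dosing. Compound given from DMSO at 10-fold dilutions, 100 to 0.01 μM, for 48 h. Cells fixed with TCA, stained with SRB, absorbance read at 540 nm. GI50 taken from a time-zero plate.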

U-251 = assay: Growth inhibition of human U251 cells after 48 hrs by SRB assay; assay type: functional; conditions: U-251, 48 h; for CC50: read-out: LC50 (the source's name); how it was run: as §1
BXPC-3 [4] = assay: Antitumor activity against human BxPC3 cells xenografted in SCID mouse assessed as tumor growth inhibition at 17 mg/kg, ip administered twice a week for three cycles measured after 3 cycles relative to control; assay type: functional; conditions: BXPC-3, ip, route intraperitoneal, read-out: TGI; how it was run: as §2
DU-145 = assay: Growth inhibition of human DU145 cells after 48 hrs by SRB assay; assay type: functional; conditions: DU-145, 48 h; for CC50: read-out: LC50 (the source's name); how it was run: as §1
[5] = Growth inhibition of human MSC cells after 48 hrs by SRB assay; assay type: cell-based; how it was run: as §1
[6] = (§4) Growth inhibition of human HUVEC cells after 48 hrs by SRB assay; assay type: cell-based; conditions: HUVEC cells; how it was run: as §1
MCF7 = assay: Growth inhibition of human MCF7 cells after 48 hrs by SRB assay; assay type: functional; conditions: MCF7, 48 h; for CC50: read-out: LC50 (the source's name); how it was run: as §1
SK-HEP1 = assay: Growth inhibition of human SKHEP1 cells after 48 hrs by SRB assay; assay type: functional; conditions: SK-HEP1, 48 h; for CC50: read-out: LC50 (the source's name); how it was run: as §1
PC-3 = assay: Growth inhibition of human PC3 cells after 48 hrs by SRB assay; assay type: functional; conditions: PC-3, 48 h; for CC50: read-out: LC50 (the source's name); how it was run: as §1
[7] = Displacement of [3H]batrachotoxin benzoate from Na+ channel after 60 mins by liquid scintillation counting
How it was run: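 Na+ channel site 2 binding: vesicle preparation (150−500 μg protein) incubated 60 min with 20−25 nM [3H]BTX-B and 50 μg Leiurius quinquestriatus venom. Buffer was 130 mM choline chloride, 50 mM HEPES/Tris pH 7.4, glucose, MgSO4, KCl, BSA. Filtered on GF/C with cold washes; scintillation counting. Nonspecific binding defined with 250 μM veratridine.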

[8] = target: Sigma non-opioid intracellular receptor 1 (Homo sapiens, UniProt Q99720); assay: Displacement of [3H]-(+)-pentazocine from sigma 1 receptor in human Jurkat cell membrane; assay type: cell membranes
How it was run: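 Jurkat cell membranes incubated with 8 nM [3H](+)-pentazocine and a range of test concentrations for 2 h at 22 °C in Tris-HCl buffer, pH 7.4. Nonspecific binding defined with 10 μM haloperidol. Run in triplicate.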

[9] = Displacement of [3H]1,3-di-otolylguanidine from sigma 2 receptor in rat cerebral cortex membranes; assay type: cell membranes, Membrane
How it was run: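 Rat cerebral cortex membranes incubated with 5 nM [3H]DTG plus 300 nM (+)-pentazocine to mask σ1 sites, together with a range of test concentrations, 2 h at 22 °C in Tris-HCl, pH 7.4. Nonspecific binding defined with 10 μM haloperidol.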

HUVEC = assay: as §4; assay type: cell-based; conditions: huvec, 48 h; how it was run: as §1
[10] = read-out: LC50 (the source's name)

Sigma non-opioid intracellular receptor 1, sequence (Q99720 whole entry): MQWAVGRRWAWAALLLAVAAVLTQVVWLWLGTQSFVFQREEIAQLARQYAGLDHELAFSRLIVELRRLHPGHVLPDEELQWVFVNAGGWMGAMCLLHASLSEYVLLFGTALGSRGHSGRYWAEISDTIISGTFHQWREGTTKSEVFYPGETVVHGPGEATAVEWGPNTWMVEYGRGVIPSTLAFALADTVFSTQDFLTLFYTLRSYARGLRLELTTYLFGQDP

O=c1[nH]cc(F)c(=O)[nH]1 [FLUOROURACIL]
GI50 (HCT-15): 21.1 µM | TGI (HCT-15): 100 µM | CC50 (HCT-15): 0.1 µM | GI50 (MIA PaCa-2): 30.6 µM | TGI (MIA PaCa-2): 100 µM | CC50 (MIA PaCa-2; [10]): 0.1 µM | GI50 (HCT-116): 8.8 µM | TGI (HCT-116): 100 µM | CC50 (HCT-116): 0.1 µM | GI50 (IGROV-1): 8.12 µM | TGI (IGROV-1): 100 µM | CC50 (IGROV-1): 0.1 µM | GI50 (BXPC-3 [1]): 2.9 µM | TGI (BXPC-3 [1]): 8.4 µM | inhibition in vivo at 35 mg/kg (BXPC-3 [2]): 36.7% | GI50 (OVCAR-5): 26.4 µM | TGI (OVCAR-5): 100 µM | CC50 (OVCAR-5; [10]): 0.1 µM | GI50 at 48 h [3]: 62 µM | TGI (NHDF): 100 µM | GI50 (HL-60(TB)): 0.1 µM | TGI (HL-60(TB)): 0.1 µM | CC50 (HL-60(TB)): 0.1 µM | GI50 (U-251): 69.6 µM | TGI (U-251): 100 µM | CC50 (U-251): 0.1 µM | inhibition in vivo at 17 mg/kg (BXPC-3 [4]): 23.7% | GI50 (DU-145): 20 µM | TGI (DU-145): 100 µM | CC50 (DU-145): 0.1 µM | TGI [5]: 1 µM | GI50 at 48 h [6]: 3.6 µM | GI50 (MCF7): 14.5 µM | TGI (MCF7): 100 µM | CC50 (MCF7): 0.1 µM | GI50 (SK-HEP1): 7.6 µM | TGI (SK-HEP1): 100 µM | CC50 (SK-HEP1): 0.1 µM | GI50 (PC-3): 10.5 µM | TGI (PC-3): 100 µM | CC50 (PC-3): 0.1 µM

c1ccc(C(c2ccc(CCCN3CCNCC3)cc2)C23CC4CC(CC(C4)C2)C3)cc1 (stereo not given)
GI50 (HCT-15): 3.15 µM | TGI (HCT-15): 6.13 µM | CC50 (HCT-15): 0.00911 µM | GI50 (HCT-116): 2.96 µM | TGI (HCT-116): 5.85 µM | CC50 (HCT-116): 0.00874 µM | GI50 (IGROV-1): 3.29 µM | TGI (IGROV-1): 6.34 µM | CC50 (IGROV-1): 0.00939 µM | GI50 (BXPC-3 [1]): 3.38 µM | LC50 (BXPC-3 [1]): 0.00944 µM | TGI (BXPC-3 [1]): 6.41 µM | GI50 at 48 h [3]: 4.07 µM | LC50 (NHDF): 9.58 µM | TGI (NHDF): 6.82 µM | IC50 [7]: > 1 µM | GI50 (HL-60(TB)): 0.00301 µM | TGI (HL-60(TB)): 0.00822 µM | CC50 (HL-60(TB)): 0.1 µM | GI50 (U-251): 3.3 µM | TGI (U-251): 5.87 µM | CC50 (U-251): 0.00844 µM | IC50 [8]: 0.042 µM | IC50 [9]: 0.461 µM | GI50 (DU-145): 2.83 µM | TGI (DU-145): 5.65 µM | CC50 (DU-145): 0.00846 µM | TGI [5]: 7.28 µM | GI50 at 48 h [6]: 3.97 µM | LC50 (HUVEC): 100 µM | TGI (HUVEC): 7.17 µM | GI50 (MCF7): 3.1 µM | TGI (MCF7): 5.97 µM | CC50 (MCF7): 0.00884 µM | GI50 (SK-HEP1): 3.67 µM | TGI (SK-HEP1): 6.19 µM | CC50 (SK-HEP1): 0.0087 µM | GI50 (PC-3): 3.06 µM | TGI (PC-3): 5.71 µM | CC50 (PC-3): 0.00837 µM

c1ccc(C(c2ccc(CCCN3CCCCC3)cc2)C23CC4CC(CC(C4)C2)C3)cc1 (stereo not given)
GI50 (HCT-15): 3.89 µM | TGI (HCT-15): 6.78 µM | CC50 (HCT-15): 0.00968 µM | GI50 (HCT-116): 3.37 µM | TGI (HCT-116): 5.99 µM | CC50 (HCT-116): 0.00861 µM | GI50 (BXPC-3 [1]): 3.78 µM | LC50 (BXPC-3 [1]): 0.00917 µM | TGI (BXPC-3 [1]): 6.47 µM | GI50 at 48 h [3]: 2.83 µM | LC50 (NHDF): 9.47 µM | TGI (NHDF): 6.15 µM | IC50 [7]: > 0.1 µM | GI50 (U-251): 4.61 µM | TGI (U-251): 7.19 µM | CC50 (U-251): 0.00977 µM | IC50 [8]: 0.0123 µM | IC50 [9]: 0.013 µM | GI50 (DU-145): 5.18 µM | TGI (DU-145): 8.17 µM | CC50 (DU-145): 0.0112 µM | TGI [5]: 1.93 µM | GI50 at 48 h [6]: 3.27 µM | LC50 (HUVEC): 9.18 µM | TGI (HUVEC): 6.23 µM | GI50 (MCF7): 2.41 µM | TGI (MCF7): 6.07 µM | CC50 (MCF7): 0.00963 µM | GI50 (SK-HEP1): 3.25 µM | TGI (SK-HEP1): 5.97 µM | CC50 (SK-HEP1): 0.00868 µM | GI50 (PC-3): 3.92 µM | TGI (PC-3): 7.32 µM | CC50 (PC-3): 0.0107 µM
